According to ChEMBL document CHEMBL5678801, “A benzothiophene inhibitor of mitogen-activated protein kinase-activated protein kinase 2 inhibits tumor necrosis factor alpha production and has oral anti-inflammatory efficacy in acute and chronic models of inflammation” (J Pharmacol Exp Ther, 2010):

Columns and labels:
[1] = molecular target: Receptor-interacting serine/threonine-protein kinase 2 (Homo sapiens, UniProt O43353); assay: Inhibition of RIPK2 (unknown origin)
How it was run: (§1)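 Kinase panel: 200 kinases were first screened at 1 μM inhibitor for percent inhibition. Those above 50% inhibition were then titrated for IC50. MgATP was fixed at the Km(app) determined for each enzyme.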

[2] = Inhibition of TNF alpha production in LPS induced human PBMC cells preincubated with compound for 1 hr followed by LPS induction and measured after 16 hrs by MSD analysis; format: functional, cell-based
[3] = molecular target: Cyclin-dependent kinase 1/cyclin B1 (Homo sapiens, UniProt P06493); assay: Inhibition of CDK1/cycB (unknown origin); format: protein-complex assay; how it was run: as §1
[4] = Inhibition of IL-6 production in LPS induced human PBMC cells preincubated with compound for 1 hr followed by LPS induction and measured after 16 hrs by MSD analysis; format: functional, cell-based
How it was run: (§2)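 Human PBMCs were pretreated with compound for 1 h (<1% DMSO final), then stimulated with LPS 100 ng/ml at 37°C. Cytokines in culture media were read by MSD 4-plex: TNFα at 4 h; IL-1β, IL-6 and IL-8 at 16 h. Data are means ±S.E.M. of two independent experiments in duplicate, three donors. IC50 by 4-parameter nonlinear regression.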

[5] = Cmax in chronic SCW-induced arthritis Lewis rat model plasma at ED80 concentration; format: ADME, cell-free
How it was run: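 Female Lewis rats (125-140 g) received a single i.p. streptococcal cell wall injection. Animals showing the acute phase were pooled, 4-8 per group over three experiments. Dosing was oral gavage b.i.d., days 10-21, in methylcellulose-Tween-20 vehicle. Hind paw volume was read by displacement plethysmometer on day 21, as % inhibition of swelling. Plasma was sampled up to 11 h after the last dose, 3 rats per dose. ED values came from fitted curves.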

[6] = molecular target: T1, Serine/threonine-protein kinase BRSK1 (Homo sapiens, UniProt Q8TDC3); assay: Inhibition of BrSK1 (unknown origin)
T1 sequence (Q8TDC3 whole entry): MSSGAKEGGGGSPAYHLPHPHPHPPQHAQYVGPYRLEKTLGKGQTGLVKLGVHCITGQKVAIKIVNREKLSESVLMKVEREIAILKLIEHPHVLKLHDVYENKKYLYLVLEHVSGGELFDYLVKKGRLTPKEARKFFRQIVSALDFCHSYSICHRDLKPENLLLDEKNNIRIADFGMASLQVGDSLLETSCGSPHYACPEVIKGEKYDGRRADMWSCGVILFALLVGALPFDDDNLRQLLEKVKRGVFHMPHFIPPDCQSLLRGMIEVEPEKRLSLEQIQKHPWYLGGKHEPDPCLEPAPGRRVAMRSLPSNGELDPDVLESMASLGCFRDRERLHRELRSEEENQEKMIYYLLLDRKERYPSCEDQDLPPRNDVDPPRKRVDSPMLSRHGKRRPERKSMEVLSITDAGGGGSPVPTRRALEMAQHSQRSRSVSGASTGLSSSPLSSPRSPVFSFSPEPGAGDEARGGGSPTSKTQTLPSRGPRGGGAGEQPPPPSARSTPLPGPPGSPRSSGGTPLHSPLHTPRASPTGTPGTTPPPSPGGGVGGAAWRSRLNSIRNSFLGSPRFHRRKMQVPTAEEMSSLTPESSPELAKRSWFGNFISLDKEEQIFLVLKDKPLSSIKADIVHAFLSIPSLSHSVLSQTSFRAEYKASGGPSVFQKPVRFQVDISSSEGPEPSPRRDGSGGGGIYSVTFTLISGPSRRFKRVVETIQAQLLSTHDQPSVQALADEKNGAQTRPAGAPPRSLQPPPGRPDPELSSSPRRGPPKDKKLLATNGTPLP
How it was run: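 Selectivity profiling began with a 200-kinase screen at 1 μM compound; kinases above 50% inhibition were then titrated for IC50. MgATP was fixed at each enzyme's Km(app). Buffer was 20 mM HEPES pH 7.5 with 10 mM MgCl2, 1 mM DTT, 0.01% BSA and 0.0005% Tween-20. Endpoint reactions were stopped in the linear phase with 30 mM EDTA.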

[7] = Antiinflammatory activity in human PBMC cells assessed as inhibition of LPS induced TNF alpha production preincubated for 1 hr followed by LPS stimulation and measured after 16 hrs by MSD analysis; format: functional, cell-based
[8] = Inhibition of IL-1 beta production in LPS induced human PBMC cells preincubated with compound for 1 hr followed by LPS induction and measured after 16 hrs by MSD analysis; format: functional, cell-based; how it was run: as §2
[9] = Unbound plasma concentration in po dosed LPS-induced Lewis rat model at ED50 concentration measured after 5.5 hrs of initial dose by LC-MS/MS analysis; format: ADME, organism-based; conditions: in vivo
How it was run: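 Male Lewis rats (225-250 g, 5 per group) were fasted 18 h, then dosed orally at 0.2-60 mg/kg as a suspension in 0.5% methylcellulose/0.025% Tween 20. LPS 1 mg/kg was given i.v. 4 h later. Blood was taken by cardiac puncture 90 min after LPS. Serum TNFα was read by ELISA and drug by LC-MS/MS, three independent experiments. 4-parameter fit. Unbound values were corrected with measured rat plasma protein binding.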

[10] = Plasma protein binding in rat; format: ADME, cell-free
How it was run: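 Binding to rat and human plasma was measured in vitro by ultracentrifugation.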

[11] = Cytotoxicity against human Whole blood cell assessed as reduction in cell viability at upto 20 uM; format: toxicity, cell-based
[12] = Inhibition of IL-1 beta production in LPS induced human Whole blood cell preincubated with compound for 1 hr followed by LPS induction and measured after 16 hrs; format: functional, cell-based
How it was run: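 Human whole blood was stimulated ex vivo with LPS 100 ng/ml. Plasma cytokines were read by MSD 4-plex: TNFα at 4 h; IL-1β, IL-6 and IL-8 at 16 h. Data are means ±S.E.M. of two independent experiments in duplicate, three donors. IC50 by 4-parameter nonlinear regression.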

[13] = Inhibition of TNFalpha production in LPS induced human Whole blood cell preincubated with compound for 1 hr followed by LPS induction and measured after 4 hrs; format: functional, cell-based
How it was run: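 Human whole blood was stimulated with LPS 100 ng/ml for 4 h. Plasma TNFα was read by MSD kit. Three separate experiments in duplicate, mean ±S.E.M. IC50 by 4-parameter nonlinear regression.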

[14] = Cmax in Sprague-Dawley rat at 3 mg/kg, po measured upto 24 hrs by […] analysis; format: ADME, organism-based; conditions: in vivo
How it was run: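 Male Sprague-Dawley rats (275-300 g), carotid-catheterized and acclimated overnight. Dosing was i.v. at 1 mpk (n=2) in 70% saline/20% PEG-400/10% ethanol, or oral at 3 mpk (n=3) as a suspension in 0.5% HPMC/Tween. Plasma drug was measured by LC-MS/MS. Cmax and Tmax were read from individual profiles. t½ came from the terminal log-linear slope and AUC by the linear trapezoidal rule. CL = dose/AUC0-∞, Vdss = CL×MRT, F = dose-normalized AUC po/iv.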

[15] = Inhibition of IL-8 production in LPS induced human PBMC cells preincubated with compound for 1 hr followed by LPS induction and measured after 16 hrs by MSD analysis; format: functional, cell-based; how it was run: as §2

Sequence of Receptor-interacting serine/threonine-protein kinase 2 (O43353 whole entry): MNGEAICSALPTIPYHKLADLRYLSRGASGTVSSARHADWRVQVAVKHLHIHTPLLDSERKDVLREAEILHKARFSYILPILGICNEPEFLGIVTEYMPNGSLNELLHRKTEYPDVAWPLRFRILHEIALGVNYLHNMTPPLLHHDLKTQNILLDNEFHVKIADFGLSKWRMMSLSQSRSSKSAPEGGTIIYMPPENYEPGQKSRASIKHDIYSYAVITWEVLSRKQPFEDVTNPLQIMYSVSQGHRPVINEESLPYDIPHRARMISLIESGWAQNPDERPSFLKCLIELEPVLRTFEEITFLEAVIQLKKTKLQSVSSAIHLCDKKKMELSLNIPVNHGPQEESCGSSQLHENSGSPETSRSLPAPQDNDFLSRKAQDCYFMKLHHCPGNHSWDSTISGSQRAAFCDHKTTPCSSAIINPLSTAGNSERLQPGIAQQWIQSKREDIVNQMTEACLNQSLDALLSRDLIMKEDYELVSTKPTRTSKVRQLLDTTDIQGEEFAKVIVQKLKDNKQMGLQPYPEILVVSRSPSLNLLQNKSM
Sequence of Cyclin-dependent kinase 1/cyclin B1 (P06493 whole entry): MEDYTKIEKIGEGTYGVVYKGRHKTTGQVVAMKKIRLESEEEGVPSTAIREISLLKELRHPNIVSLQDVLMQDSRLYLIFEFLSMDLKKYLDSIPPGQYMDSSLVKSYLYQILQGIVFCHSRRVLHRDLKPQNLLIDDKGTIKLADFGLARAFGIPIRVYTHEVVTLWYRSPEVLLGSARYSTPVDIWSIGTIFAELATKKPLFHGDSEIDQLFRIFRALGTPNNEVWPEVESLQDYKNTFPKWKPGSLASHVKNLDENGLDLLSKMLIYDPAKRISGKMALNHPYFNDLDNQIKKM
Sequence of Cyclin-dependent kinase 1/cyclin B1 (P14635 whole entry, further chain): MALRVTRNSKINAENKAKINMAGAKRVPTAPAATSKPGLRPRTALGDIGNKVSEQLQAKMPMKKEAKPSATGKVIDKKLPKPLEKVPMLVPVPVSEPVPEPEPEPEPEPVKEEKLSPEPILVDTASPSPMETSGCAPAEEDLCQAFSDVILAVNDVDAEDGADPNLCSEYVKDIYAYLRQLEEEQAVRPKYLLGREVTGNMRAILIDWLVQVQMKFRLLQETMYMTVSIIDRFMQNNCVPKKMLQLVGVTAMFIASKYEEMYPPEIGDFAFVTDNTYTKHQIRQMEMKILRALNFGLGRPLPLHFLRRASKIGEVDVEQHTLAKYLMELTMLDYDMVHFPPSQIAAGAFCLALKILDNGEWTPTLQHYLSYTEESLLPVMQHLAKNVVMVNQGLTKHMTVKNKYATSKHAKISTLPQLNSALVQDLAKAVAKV

`Cc1ccc(-c2ccc3c(ccc4sc5c(c43)NC[C@@H](C)NC5=O)n2)cn1` showed an IC50 [1] of 590 nM, an IC50 [2] of 160 nM and an IC50 [3] of 354 nM. The IC50 [4] was 1260 nM, the Cmax [5] was 28000 nM and the IC50 [6] was 187 nM. The IC50 [7] was 214 nM, the IC50 [8] was 2780 nM and the Cp(f) [9] was 110 nM. The PPB [10] was 92.1%, the Activity [11] was “Non-Toxic” and the IC50 [12] was over 25000 nM. For the same compound, the IC50 [13] was 1970 nM, the Cmax [14] was 660 nM and the IC50 [15] was 2090 nM.
